MEKK2 mut-MEK5 = signal of MEK5 binding to mutant human MEKK2 PB1 domain | 0.35% of 290,000 active | AID 1530 | bead flow cytometry, Alexa488-MEK5 binding to MEKK2 mutant | percent response, % at 10 µM; in the data active means percent response above about 24%, passing the limit was not always enough
Beta2AR agonist = activates human beta-2 adrenergic receptor causing internalization | response, % (concentration not given with the values) | 0.43% of 340,000 active | Am2.2-beta2AR cells, FAP receptor internalization, flow cytometry | P07550;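 active means response above a set limit, near 3 SD of response in nonfluorescent compounds, cut at about 42% in these data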
MEKK2 WT-MEK5 = raises or lowers MEK5 binding to wildtype human MEKK2 PB1 domain; Q9Y2U5; bead flow cytometry, Alexa488-MEK5 binding to MEKK2 WT; actives lie on both sides; binding response (% of control), % at 10 µM; 1.1% of 290,000 active; AID 1531; in the data active means binding response below about 67% or above about 130%
ATG4B inhibitor = blocks human ATG4B protease cleavage of LC3 substrate; AID 504462; ATG4B cleavage of LC3-PLA2, NBD-HPC fluorescence, 1 h; 0.51% of 340,000 active; inhibition, % at 8.33 µM; Q9Y4P1; in the data active means inhibition above about 40%
Target sequence (Q9Y4P1 whole entry, looked up): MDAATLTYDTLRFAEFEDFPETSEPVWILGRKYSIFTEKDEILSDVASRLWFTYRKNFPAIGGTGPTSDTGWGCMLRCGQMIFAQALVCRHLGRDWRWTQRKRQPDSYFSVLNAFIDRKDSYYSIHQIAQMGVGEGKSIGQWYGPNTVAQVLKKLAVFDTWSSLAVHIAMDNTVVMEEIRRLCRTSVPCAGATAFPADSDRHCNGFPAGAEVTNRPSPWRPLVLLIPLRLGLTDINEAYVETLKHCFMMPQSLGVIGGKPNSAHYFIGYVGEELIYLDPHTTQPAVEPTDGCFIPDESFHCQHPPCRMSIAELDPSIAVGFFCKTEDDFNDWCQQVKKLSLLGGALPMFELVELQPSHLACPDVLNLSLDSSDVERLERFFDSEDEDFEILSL
Dynein cargo inh = blocks dynein driven cargo transport along microtubules; z-score, hits read low; AID 1381; 3617.4 mouse cells, GR-EGFP nuclear translocation imaging; test concentration mostly 20 µM; stimulated with dexamethasone, 1 µM; active compounds read low; 0.47% of 220,000 active;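 active means plate z-score of nuclear minus cytoplasmic receptor signal below a set negative limit, without overly bright fluorescence or cell loss, cut at about -3.5 in these data, passing the limit was not always enough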;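 further: z-score of nuclear minus cytoplasmic ring GR-EGFP intensity difference per well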
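Buffer or medium: tetracycline-free induction medium containing charcoal-stripped FBS / Reagent: dexamethasone agonist, 1.0 µM final, for 30 min / Technique: automated 10x imaging of fixed Hoechst-stained cells / Times: induction 48 h, compound 1 h, agonist 30 min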
MEKK3 PB1 HTS = modulators (inhibitors or enhancers) of MEK5 binding to human MEKK3 PB1 domain; Q99759; bead-based flow cytometry, Alexa488-MEK5 binding to MEKK3; actives lie on both sides; 0 = blocked by unlabeled MEK5, 100 = vehicle; binding response (% of control), % at 10 µM; 1.4% of 290,000 active; AID 1529;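 active means binding response more than 3 SD above or below the average of its plate-row segment, actives on both sides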;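 further: Alexa488 bead fluorescence after subtracting the streptavidin-only scavenger bead signal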
ATG4B confirm = confirmation of human ATG4B inhibitors | AID 504757 | ATG4B protease fluorescent substrate cleavage assay | inhibition, % at 8.33 µM | 92% of 320 active | shares compounds with ATG4B inhibitor; in the data active means inhibition above about 39%
PLA2 ctr = counter-screen for ATG4B inhibitors: human phospholipase A2; shares compounds with ATG4B inhibitor; purified PLA2, NBD-C6-HPC fluorescence, 45 min; 66% of 1,600 active; inhibition, % at 8.33 µM; AID 588402; in the data active means inhibition above about 50%
Target sequence (P04054 whole entry, looked up): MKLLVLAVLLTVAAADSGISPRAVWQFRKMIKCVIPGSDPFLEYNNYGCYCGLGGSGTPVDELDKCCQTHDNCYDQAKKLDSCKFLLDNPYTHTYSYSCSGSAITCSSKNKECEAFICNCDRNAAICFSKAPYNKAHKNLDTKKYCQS
* hit, by the source's call; · = no result shown. An excerpt weighted towards active compounds, which were near 2.9% of everything screened.

SMILES	MEKK2 mut-MEK5	Beta2AR agonist	MEKK2 WT-MEK5	ATG4B inhibitor	Dynein cargo inh	MEKK3 PB1 HTS	PLA2 ctr	others
O=C(O)C1Nc2c(Cl)cc(Cl)cc2C2C=CCC12 (stereo not drawn)	-1.0	7.0	96.0	64.9*	·	94.0	46.4	ATG4B confirm=20.6
Oc1c(Br)cc(Br)c(/C=N/n2c(-c3ccccc3)n[nH]c2=S)c1Br	2.0	8.4	101.0	44.1*	·	101.0	8.9	ATG4B confirm=51.6*
CC(C)c1[nH]nc2c1C(c1ccc(OC(=O)c3ccco3)cc1)C(C#N)=C(N)O2 (stereo not drawn)	6.0	13.7	107.0	82.9*	-0.628	106.0	83.7*
CCOC(=O)C(C)NC(=O)Cn1ncc2c(=O)oc3ccc(C)cc3c21 (stereo not drawn)	2.0	-6.5	100.0	-2.5	-0.0103	106.0	·
O=C(CNC(=O)c1cccs1)N/N=C/c1cccc(Cl)c1	2.0	-9.3	98.0	-7.0	·	96.0	·
CCC(=O)NC(=S)Nc1cccc(Cl)c1N1CCCCC1	-5.0	7.3	95.0	41.9*	-0.513	98.0	39.1	ATG4B confirm=60.5*
O=C(CN1CCN(c2ccccc2O)CC1)Nc1cc(S(=O)(=O)N2CCCC2)ccc1Cl	·	4.9	·	-24.6	·	·	·
c1ccc(-c2ccc(C(c3ccccc3)n3ccnc3)cc2)cc1 (stereo not drawn)	9.0	0.8	88.0	40.6*	0.678	120.0	45.3	ATG4B confirm=63.2*
N#Cc1c(-c2ccccc2)cc(-c2ccccc2)nc1SCCC(=O)O	0.0	-4.8	100.0	50.7*	·	96.0	67.8*
Cc1ccc(S(=O)(=O)Nc2nc3ccccc3nc2N2CCN(c3ccccc3F)CC2)cc1	-9.0	4.8	86.0	61.2*	0.554	90.0	69.2*
Cc1cccc(C=NOCCc2ccccc2)n1	·	3.8	·	1.3	·	·	·
Cc1ccccc1S(=O)(=O)Nc1nc2ccccc2nc1N1CCc2ccccc2C1	-1.0	1.4	97.0	43.1*	0.135	123.0	28.9	ATG4B confirm=62.0*
Cc1ccc(S(=O)(=O)N(Cc2ccccc2)Cc2ccco2)cc1	-3.0	-4.3	95.0	44.3*	-0.427	97.0	55.9*
CCN1CCc2nc(NC(=O)c3ccc4c(c3)OCCO4)sc2C1	10.0	-1.5	119.0	-11.0	-0.118	100.0	·
O=C(/C=C/c1ccc([N+](=O)[O-])cc1)NCCSc1ccccc1	14.0	-0.7	120.0	9.1	-0.136	114.0	·
O=C(CN1CCCCCC1=O)N1CCN(S(=O)(=O)c2cccs2)CC1	0.0	-2.7	103.0	-8.2	-0.601	99.0	·
CCOC(=O)c1ccc(NC(=O)NCc2ccccc2)cc1	-1.0	3.0	96.0	49.2*	-1.01	95.0	55.8*
C=CCN(C(C(=O)OC)C(C)C)S(=O)(=O)CCNCc1ccccc1 (stereo not drawn)	·	-12.3	·	-6.2	·	·	·
O=C1C(=O)c2c(C(=O)c3ccccc3)coc2-c2ccccc21	-11.0	3.3	87.0	64.5*	1.13	84.0	88.8*
CCCC(=O)NC(=S)Nc1cccc(Cl)c1N1CCCCC1	12.0	-1.6	107.0	41.1*	0.0408	105.0	36.9	ATG4B confirm=56.0*
CCN1/C(=C\C=C2\C(=O)N(C)C(=S)N2C)Sc2ccccc21	-11.0	-12.1	87.0	6.7	0.758	95.0	·
CCOC(=O)c1ccc(Oc2nc(N(C)C)nc(N(C)C)n2)cc1	-3.0	-15.2	100.0	-7.8	2.06	102.0	·
O=C(Nc1ccc2nc(-c3ccco3)c(-c3ccco3)nc2c1)NC1CC1	2.0	27.4	85.0	54.8*	0.318	96.0	60.3*
OC1CCCC1NCc1ccnc2cc(Cl)ccc12 (stereo not drawn)	·	-1.8	·	7.9	·	·	·
COc1ccc(C2/C=C\CN(C(=O)OCC3c4ccccc4-c4ccccc43)CC(=O)N2Cc2cccc(F)c2)cc1 (stereo not drawn)	·	-0.1	·	21.8	·	·	·
SMILES	MEKK2 mut-MEK5	Beta2AR agonist	MEKK2 WT-MEK5	ATG4B inhibitor	Dynein cargo inh	MEKK3 PB1 HTS	PLA2 ctr	others
Cc1ccccc1NC(=O)/C(=C/c1ccccc1)c1ccccc1	2.0	5.6	101.0	43.0*	0.322	101.0	44.4	ATG4B confirm=64.7*
CCc1ccc(N2C(=O)CN(Cc3sccc3C)C2=S)cc1	-1.0	6.0	101.0	92.1*	-0.222	97.0	97.7*
O=C(OC1CCc2ccccc2C1=O)c1ccccc1O (stereo not drawn)	-1.0	-1.5	109.0	76.5*	0.592	106.0	78.7*
COc1ccc(-c2csc(N(CCCN(C)C)C(=O)c3ccccc3F)n2)cc1	16.0	0.4	127.0	1.0	·	99.0	·
COc1ccccc1N(CC(=O)NCCSCc1cccc(C)c1)S(=O)(=O)c1ccccc1	5.0	21.5	104.0	5.1	·	106.0	·
O=C(/C=C1\NC2(CCCC2)Cc2ccccc21)C(=O)N/N=C/c1ccccc1O	0.0	15.6	102.0	44.4*	-0.337	174.0*	46.6
O=C(Nc1ccc(S(=O)(=O)N2CCCC2)cc1)c1cncc(Br)c1	·	6.9	·	-4.7	·	·	·
Cc1cccc(C)c1OCC(O)Cn1c2ccccc2c2ccccc21 (stereo not drawn)	0.0	-0.1	107.0	52.8*	-1.08	114.0	61.4*
C=CCn1c(-c2cccc(Cl)c2)n[nH]c1=S	-3.0	1.2	97.0	-8.9	-0.755	96.0	·
Cc1ccc(C(=O)N/N=C(/CC(=O)c2cccs2)C(F)(F)F)cc1	-1.0	7.4	87.0	40.6*	-0.225	102.0	28.0
Cc1ccc(-c2csc(NC(=O)c3cccc([N+](=O)[O-])c3C(=O)O)n2)cc1	-1.0	1.1	109.0	52.7*	0.721	110.0	69.3*
Cc1nn(C2CCS(=O)(=O)C2)c(C)c1CN(C)C(=O)c1ccc(Cl)cc1 (stereo not drawn)	·	-4.3	·	1.8	·	·	·
COc1ccc(S(=O)(=O)N2CCCCCC2)cc1C(=O)NCCc1ccccc1	·	-4.7	·	0.6	·	·	·
COc1cc(C(CC(=O)Nc2ccccn2)N2Cc3ccccc3C2=O)cc(OC)c1OC (stereo not drawn)	8.0	-26.5	103.0	-9.7	·	107.0	·
COc1ccc(C(=O)Nc2c(C)ccc3nsnc23)cc1[N+](=O)[O-]	-3.0	-3.2	100.0	-3.1	0.118	100.0	·
COc1cc2c(cc1OC)C(NNC(=O)c1ccc(Br)o1)=NC(C)(C)C2	1.0	7.9	105.0	-9.3	·	100.0	·
O=C(Nc1cccc(C(F)(F)F)c1)c1ccc2nc(-c3ccco3)c(-c3ccco3)nc2c1	2.0	16.0	82.0	47.4*	-1.08	99.0	8.6
O=C(Cc1n[nH]c(=O)c2ccccc12)OCC(=O)c1ccc(F)c(F)c1	·	-7.9	·	-4.4	·	·	·
Fc1cccc(Cl)c1CSc1nnc(COc2cccc3cccnc23)o1	-5.0	1.6	88.0	64.2*	0.515	89.0	67.1*

Assay outcomes as filed in PubChem BioAssay.
